Results taken from PMC11234860 (Chemical Science, 2024).

Legend:
[1] = target: Siglec-9 (Siglec-9d1–d3-Fc) (Homo sapiens, UniProt Q9Y336); assay: 19F T2 CPMG filtered NMR competitive displacement assay, Siglec-9; type: binding
Outline: (§1)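 Siglec-15 ECD (d1–d2, residues 20–263) fused to mVENUS, or Siglec-9 d1–d3 (residues 18–336) fused to human IgG1 Fc with C-terminal His6. Both transiently expressed in HEK293F and purified by Ni-NTA then SEC. Siglec-9 15 μM or Siglec-15 25 μM, with 10 equiv difluoroacetamide spy, titrated with increasing competitor equivalents. One decoupled 19F CPMG spectrum per sample (200 ms filter) at 600 MHz, 298 K, in 20 mM Tris pH 8, 300 mM NaCl, 10% D2O, with 100 μM TFA reference.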

[2] = target: T1, Siglec-15 (Siglec-15d1–d2-mVENUS) (Homo sapiens, UniProt Q6ZMC9); assay: 19F T2 CPMG filtered NMR competitive displacement assay, Siglec-15; type: binding
T1 sequence (Q6ZMC9 20-263): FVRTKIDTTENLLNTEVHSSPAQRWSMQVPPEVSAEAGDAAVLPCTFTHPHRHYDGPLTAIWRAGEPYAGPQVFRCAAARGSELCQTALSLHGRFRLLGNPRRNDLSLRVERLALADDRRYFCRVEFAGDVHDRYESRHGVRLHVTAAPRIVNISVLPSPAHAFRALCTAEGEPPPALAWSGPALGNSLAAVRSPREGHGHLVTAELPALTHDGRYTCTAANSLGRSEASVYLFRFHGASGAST
Outline: as §1

[3] = read-out: lower KD limit, semiquantitative, from displacement

Chain of Siglec-9 (Siglec-9d1–d3-Fc) (Q9Y336 18-336): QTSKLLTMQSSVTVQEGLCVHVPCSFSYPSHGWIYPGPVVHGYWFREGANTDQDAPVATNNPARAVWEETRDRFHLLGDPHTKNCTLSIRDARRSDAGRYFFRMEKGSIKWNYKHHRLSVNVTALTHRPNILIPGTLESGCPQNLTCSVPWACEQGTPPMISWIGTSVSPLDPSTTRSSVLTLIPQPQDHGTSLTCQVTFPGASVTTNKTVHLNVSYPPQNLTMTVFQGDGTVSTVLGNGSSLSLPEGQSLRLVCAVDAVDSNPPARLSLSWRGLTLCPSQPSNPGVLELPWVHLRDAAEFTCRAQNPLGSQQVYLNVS

- displacement of the spy molecule ([1]; 320 equivalents of competitor, Siglec-9 15 μM + 10 equiv diF α2,6SLN): 21%
- Kd [1, 3]: ≥ 3 mM
- displacement of the spy molecule ([2]; 300 equivalents of competitor, Siglec-15 25 μM + 10 equiv diF α2,6SLN): 22%
- Kd [2, 3]: ≥ 5 mM
Substance: 6′-sialyl N-acetyl-D-lactosamine aminoethylglycoside [α2,6SLN]
